The values below come from ChEMBL document CHEMBL5705891, “Small-molecule kinase inhibitors provide insight into Mps1 cell cycle function” (Nat Chem Biol, 2010).

One may read the Kd as the constant that tells how readily two partners part at equilibrium.

The test system of data set [1] is A549. Description: Antiproliferative activity against human A549 cells at 10 uM measured after 96 hrs in presence of Z-VAD-FMK by Syto60 staining based assay. Type of data set: functional, cell-based.
Data set [2] relates to UTRM10. Description: Induction of chromosome mis-segregation in UTRM10 cells (unknown origin) expressing LAP-tagged Mps1 M602Q mutant co-transfected with H2B-EYFP at 10 uM by time-lapse microscopy. It is filed as functional, cell-based.
For the next data set, the system named is MCF-10A. Description: Antiproliferative activity against human MCF-10A cells assessed as loss of clonal survival upto 25 uM incubated for 10 days by crystal violet staining based assay. As to conditions: 240 h, time 10 day. It is filed as toxicity, cell-based.
In data set [3] the test system is U2OS. Description: Reversal of nocodazole-induced mitotic arrest in human U2OS cells assessed as Ser10 phosphorylated Histone H3-positive 4c population at 10 uM incubated for 16 hrs by flow cytometry (reference value: 94 %). It is filed as functional. In general terms: A flow cytometer gives signals particle by particle.
The test system of data set [4] is HCT-116. The data set can be described thus: Induction of accumulation of human HCT-116 cells with <2N DNA content at 10 uM incubated for 4 days by FACS analysis. It is filed as functional, cell-based. As to conditions: time 4.0 day. In short, it runs like this: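 HCT116 cells were treated with 10 μM compound or DMSO vehicle for the indicated times up to 96 h, then DNA content was profiled by flow cytometry.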

Data set [5] concerns HCT-116. Description: Induction of apoptosis in human HCT-116 cells assessed as increase in cleaved PARP level at 5 to 10 uM measured for 24 to 48 hrs in presence of Z-VAD-FMK by immunoblot analysis. Type of data set: functional, cell-based. As to conditions: dose 5-10 µM, time 24-48 hrs. In general terms: Immunoblotting shows a protein as a band on a membrane.
In data set [6] the target is Protein-tyrosine kinase 2-beta (Homo sapiens, UniProt Q14289). The data set can be described thus: Inhibition of PTK2B (unknown origin) assessed as residual enzyme activity at 10 uM by Ambit kinase binding assay relative to control.
Data set [7] has as its target Non-receptor tyrosine-protein kinase TNK1 (Homo sapiens, UniProt Q13470). The data set can be described thus: Binding affinity to TNK1 (unknown origin) assessed as dissociation constant by Ambit kinase binding assay.
Data set [8] relates to U2OS. The data set can be described thus: Induction of chromosome mis-segregation in human U2OS cells expressing histone H2B-GFP at 5 to 10 uM treated for 4 hrs followed by MG132 treatment for 30 to 60 mins and subsequent replacement of medium containing MG132 measured after 30 mins by immunofluoresence analysis. As to conditions: dose 5-10 µM, time 4.5-5 hrs. It is filed as functional, cell-based.

The subject of data set [9] is HCT-116. Description: Cytotoxicity against human HCT-116 cells assessed as loss of clonal survival at 5 to 10 uM incubated for 10 days by crystal violet staining based assay. It is filed as functional, cell-based. As to conditions: dose 5-10 µM, time 10.0 day. In short, it runs like this: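 Colony outgrowth: cells plated at 200 cells per 60-mm dish, exposed to compound or DMSO vehicle and stained with crystal violet after 10 days. HCT116 grown in McCoy's 5A; A549 and HeLa in DMEM; hTERT-RPE1 in DMEM/F-12. All media had 10% FBS and penicillin/streptomycin, 37°C, 5% CO2. Quantified from 3 independent experiments, mean + SD, Student's t test.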

The subject of data set [10] is U2OS. The data set can be described thus: Induction of aneuploidy in UTRM10 cells (unknown origin) expressing wild-type LAP-tagged Mps1 at 5 uM treated for 48 hrs by FACS analysis. It is filed as functional, cell-based. In short, it runs like this: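 UTRM10 cells expressing RNAi-resistant LAP-Mps1 WT or M602Q were treated with compound or DMSO for 48 h, then DNA content was analysed by FACS.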

The target in data set [11] is Mitogen-activated protein kinase 7 (Homo sapiens) (UniProt Q13164). The data set can be described thus: Inhibition of ERK5 (unknown origin) assessed as residual enzyme activity at 10 uM by Ambit kinase binding assay relative to control.
The subject of data set [12] is HCT-116. The data set can be described thus: Antiproliferative activity against human HCT-116 cells with p53+/+ at 10 uM measured after 96 hrs in presence of Z-VAD-FMK by Syto60 staining based assay. It is filed as functional, cell-based.
A further data set concerns the target Insulin receptor (Homo sapiens, UniProt P06213). Description: Inhibition of INSR (unknown origin) assessed as residual enzyme activity at 10 uM by Ambit kinase binding assay relative to control.
Data set [13] deals with UTRM10. Description: Upregulation of phosphorylated histone H3 level in UTRM10 cells (unknown origin) upto 1 uM by immunoblot analysis. It is filed as functional, cell-based.
In data set [14] the test system is U2OS. The data set can be described thus: Reversal of nocodazole-induced mitotic arrest in human U2OS cells assessed as Ser10 phosphorylated Histone H3-positive 4c population at 5 uM incubated for 16 hrs by flow cytometry (reference value: 94 %). Type of data set: functional.
Data set [15] concerns U2OS. The data set can be described thus: Initiation of anaphase in human U2OS cells expressing histone H2B-GFP measured for 60 mins by fluorescence time-lapse microscopy. Type of data set: functional, cell-based. As to conditions: dose 5-10 µM. In short, it runs like this:
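U2OS H2B-GFP cells were given DMSO or inhibitor and imaged by fluorescence time-lapse at 37°C, 5% CO₂, one frame every 2 min. NEBD-to-anaphase time was scored for 100 cells per population and plotted as cumulative percentage initiating anaphase.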

Data set [16] deals with Tyrosine-protein kinase receptor UFO (Homo sapiens) (UniProt P30530). Description: Inhibition of AXL (unknown origin) assessed as residual enzyme activity at 10 uM by Ambit kinase binding assay relative to control.
Data set [17] concerns the target Proto-oncogene tyrosine-protein kinase ROS (Homo sapiens) (UniProt P08922). Description: Inhibition of ROS1 (unknown origin) assessed as residual enzyme activity at 10 uM by Ambit kinase binding assay relative to control.
Data set [18] deals with A549. The data set can be described thus: Antiproliferative activity against human A549 cells at 10 uM incubated for 4 days by Syto60 staining based assay. Type of data set: functional, cell-based. As to conditions: time 4.0 day.
The target in data set [19] is Insulin receptor-related protein (Homo sapiens, UniProt P14616). Description: Binding affinity to INSRR (unknown origin) assessed as dissociation constant by Ambit kinase binding assay.
Data set [20] addresses Serine/threonine-protein kinase 25 (Homo sapiens) (UniProt O00506). Description: Inhibition of YSK1 (unknown origin) assessed as residual enzyme activity at 10 uM by Ambit kinase binding assay relative to control.
For data set [21], the target named is Serine/threonine-protein kinase 26 (Homo sapiens) (UniProt Q9P289). The data set can be described thus: Inhibition of MST4 (unknown origin) assessed as residual enzyme activity at 10 uM by Ambit kinase binding assay relative to control.
In data set [22] the target is Dual specificity protein kinase CLK2 (Homo sapiens) (UniProt P49760). The data set can be described thus: Inhibition of CLK2 (unknown origin) assessed as residual enzyme activity at 10 uM by Ambit kinase binding assay relative to control.
Data set [23] concerns the target SRSF protein kinase 1 (Homo sapiens) (UniProt Q96SB4). The data set can be described thus: Inhibition of SRPK1 (unknown origin) assessed as residual enzyme activity at 10 uM by Ambit kinase binding assay relative to control.
Data set [24] has as its target Tyrosine-protein kinase Blk (Homo sapiens) (UniProt P51451). Description: Inhibition of BLK (unknown origin) assessed as residual enzyme activity at 10 uM by Ambit kinase binding assay relative to control.
The target of data set [25] is Myosin light chain kinase family member 4 (Homo sapiens) (UniProt Q86YV6). The data set can be described thus: Inhibition of SgK085 (unknown origin) assessed as residual enzyme activity at 10 uM by Ambit kinase binding assay relative to control.
Data set [26] concerns the target Serine/threonine-protein kinase pim-1 (Homo sapiens) (UniProt P11309). Description: Inhibition of PIM1 (unknown origin) assessed as residual enzyme activity at 10 uM by Ambit kinase binding assay relative to control.
Data set [27] has as its target Leukocyte tyrosine kinase receptor (Homo sapiens, UniProt P29376). Description: Inhibition of LTK (unknown origin) assessed as residual enzyme activity at 10 uM by Ambit kinase binding assay relative to control.

Molecules are shown by their SMILES. Activity calls are given as the source filed them. The calls are words filed in the database; no cut-off is given here.

Chain of Serine/threonine-protein kinase 26 (Homo sapiens) (Q9P289 2-416 limits assumed): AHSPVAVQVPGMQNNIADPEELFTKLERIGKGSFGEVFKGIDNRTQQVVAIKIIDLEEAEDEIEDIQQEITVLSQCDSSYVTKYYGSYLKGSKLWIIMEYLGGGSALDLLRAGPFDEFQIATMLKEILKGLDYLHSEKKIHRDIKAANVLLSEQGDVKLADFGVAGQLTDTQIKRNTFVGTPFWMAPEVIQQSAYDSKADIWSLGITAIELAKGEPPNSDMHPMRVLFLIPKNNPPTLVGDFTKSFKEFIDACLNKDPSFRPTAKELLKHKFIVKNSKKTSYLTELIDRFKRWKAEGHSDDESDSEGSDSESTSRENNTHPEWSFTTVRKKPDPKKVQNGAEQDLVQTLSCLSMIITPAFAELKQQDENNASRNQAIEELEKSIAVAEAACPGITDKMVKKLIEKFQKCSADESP
Chain of SRSF protein kinase 1 (Homo sapiens) (Q96SB4 whole entry): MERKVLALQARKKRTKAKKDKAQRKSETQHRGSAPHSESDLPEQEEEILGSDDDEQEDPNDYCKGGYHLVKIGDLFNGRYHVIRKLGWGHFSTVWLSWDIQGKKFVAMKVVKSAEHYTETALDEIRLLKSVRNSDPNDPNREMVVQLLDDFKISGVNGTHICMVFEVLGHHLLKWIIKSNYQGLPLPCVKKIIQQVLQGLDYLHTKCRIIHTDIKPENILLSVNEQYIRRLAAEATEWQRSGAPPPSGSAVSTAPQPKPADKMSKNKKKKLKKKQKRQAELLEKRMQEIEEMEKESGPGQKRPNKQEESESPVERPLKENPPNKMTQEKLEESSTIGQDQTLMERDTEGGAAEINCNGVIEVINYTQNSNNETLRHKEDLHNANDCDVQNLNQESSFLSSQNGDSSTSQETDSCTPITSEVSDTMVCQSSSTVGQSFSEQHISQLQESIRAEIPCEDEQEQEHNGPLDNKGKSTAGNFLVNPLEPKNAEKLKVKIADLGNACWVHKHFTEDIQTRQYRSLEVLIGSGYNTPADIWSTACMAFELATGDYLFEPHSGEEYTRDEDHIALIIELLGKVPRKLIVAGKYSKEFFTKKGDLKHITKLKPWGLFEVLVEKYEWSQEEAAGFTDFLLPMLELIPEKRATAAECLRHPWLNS
Chain of Mitogen-activated protein kinase 7 (Homo sapiens) (Q13164 2-816 limits assumed): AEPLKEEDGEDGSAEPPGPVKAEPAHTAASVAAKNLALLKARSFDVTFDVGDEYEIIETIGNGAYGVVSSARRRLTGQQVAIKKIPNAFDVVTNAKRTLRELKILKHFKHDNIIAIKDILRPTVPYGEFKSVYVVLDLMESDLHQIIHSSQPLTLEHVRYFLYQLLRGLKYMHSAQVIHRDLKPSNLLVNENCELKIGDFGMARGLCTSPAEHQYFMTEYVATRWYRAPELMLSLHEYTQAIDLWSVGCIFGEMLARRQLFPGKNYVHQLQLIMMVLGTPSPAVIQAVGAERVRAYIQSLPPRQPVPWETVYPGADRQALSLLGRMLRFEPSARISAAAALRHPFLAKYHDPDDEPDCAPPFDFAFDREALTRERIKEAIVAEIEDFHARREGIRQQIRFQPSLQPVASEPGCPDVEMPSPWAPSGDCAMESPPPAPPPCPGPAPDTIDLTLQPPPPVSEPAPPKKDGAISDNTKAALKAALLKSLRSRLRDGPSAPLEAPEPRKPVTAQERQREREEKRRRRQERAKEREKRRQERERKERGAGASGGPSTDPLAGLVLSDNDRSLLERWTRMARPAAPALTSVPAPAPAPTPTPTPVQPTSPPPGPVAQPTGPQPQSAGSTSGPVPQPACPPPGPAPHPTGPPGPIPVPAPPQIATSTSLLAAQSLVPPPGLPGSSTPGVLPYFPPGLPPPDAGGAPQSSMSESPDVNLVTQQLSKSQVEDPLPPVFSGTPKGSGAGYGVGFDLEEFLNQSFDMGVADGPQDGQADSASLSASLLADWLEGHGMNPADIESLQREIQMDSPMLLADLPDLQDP
Chain of Myosin light chain kinase family member 4 (Homo sapiens) (Q86YV6 whole entry): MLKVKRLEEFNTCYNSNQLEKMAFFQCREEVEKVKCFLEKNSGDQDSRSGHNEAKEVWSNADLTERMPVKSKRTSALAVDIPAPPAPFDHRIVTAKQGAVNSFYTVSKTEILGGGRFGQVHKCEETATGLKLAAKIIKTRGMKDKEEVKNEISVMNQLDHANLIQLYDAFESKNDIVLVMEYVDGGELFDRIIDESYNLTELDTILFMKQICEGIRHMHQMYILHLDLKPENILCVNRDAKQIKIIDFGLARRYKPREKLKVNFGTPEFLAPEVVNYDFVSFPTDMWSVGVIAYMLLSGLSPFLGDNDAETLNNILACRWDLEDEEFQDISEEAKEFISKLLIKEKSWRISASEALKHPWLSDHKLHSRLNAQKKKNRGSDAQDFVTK
Chain of Leukocyte tyrosine kinase receptor (P29376 whole entry): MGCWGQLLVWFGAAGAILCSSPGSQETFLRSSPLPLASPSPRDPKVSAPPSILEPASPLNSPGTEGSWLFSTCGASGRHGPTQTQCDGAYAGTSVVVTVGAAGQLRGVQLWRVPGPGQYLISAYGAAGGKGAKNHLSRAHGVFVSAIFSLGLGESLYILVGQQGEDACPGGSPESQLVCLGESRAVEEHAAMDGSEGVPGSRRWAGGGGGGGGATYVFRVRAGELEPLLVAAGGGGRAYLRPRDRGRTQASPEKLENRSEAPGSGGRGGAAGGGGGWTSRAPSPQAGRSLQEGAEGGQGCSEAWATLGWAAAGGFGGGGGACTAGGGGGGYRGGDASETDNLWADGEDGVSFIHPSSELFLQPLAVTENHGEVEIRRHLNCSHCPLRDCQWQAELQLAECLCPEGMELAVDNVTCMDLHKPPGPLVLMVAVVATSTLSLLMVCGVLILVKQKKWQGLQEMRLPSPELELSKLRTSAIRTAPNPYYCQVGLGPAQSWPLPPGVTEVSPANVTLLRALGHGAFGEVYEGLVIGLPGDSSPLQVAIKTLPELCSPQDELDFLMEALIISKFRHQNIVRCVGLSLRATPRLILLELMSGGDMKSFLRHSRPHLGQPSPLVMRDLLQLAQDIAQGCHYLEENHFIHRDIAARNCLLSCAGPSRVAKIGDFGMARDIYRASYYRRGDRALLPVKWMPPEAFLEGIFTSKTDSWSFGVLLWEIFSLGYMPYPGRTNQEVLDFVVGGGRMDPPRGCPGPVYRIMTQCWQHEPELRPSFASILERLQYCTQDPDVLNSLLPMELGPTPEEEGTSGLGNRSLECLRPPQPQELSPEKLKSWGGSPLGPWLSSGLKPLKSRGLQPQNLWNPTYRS
Chain of Non-receptor tyrosine-protein kinase TNK1 (Q13470 whole entry): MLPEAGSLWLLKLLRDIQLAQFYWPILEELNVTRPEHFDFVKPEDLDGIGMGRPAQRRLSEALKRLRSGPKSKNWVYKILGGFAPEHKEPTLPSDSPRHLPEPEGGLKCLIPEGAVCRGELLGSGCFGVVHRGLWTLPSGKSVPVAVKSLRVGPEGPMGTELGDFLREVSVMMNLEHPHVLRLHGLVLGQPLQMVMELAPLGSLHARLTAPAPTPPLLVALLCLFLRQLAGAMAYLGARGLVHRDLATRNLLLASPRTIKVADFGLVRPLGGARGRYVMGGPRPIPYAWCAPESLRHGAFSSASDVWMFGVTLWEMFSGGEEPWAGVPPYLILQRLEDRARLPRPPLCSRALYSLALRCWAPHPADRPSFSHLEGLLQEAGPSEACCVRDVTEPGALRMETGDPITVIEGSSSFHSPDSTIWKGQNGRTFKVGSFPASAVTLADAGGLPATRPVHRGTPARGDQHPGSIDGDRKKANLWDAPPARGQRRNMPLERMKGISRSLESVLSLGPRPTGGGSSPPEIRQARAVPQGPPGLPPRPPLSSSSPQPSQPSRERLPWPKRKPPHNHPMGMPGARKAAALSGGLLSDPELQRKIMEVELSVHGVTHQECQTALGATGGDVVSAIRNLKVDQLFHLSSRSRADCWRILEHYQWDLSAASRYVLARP
Chain of Dual specificity protein kinase CLK2 (Homo sapiens) (P49760 whole entry, looked up): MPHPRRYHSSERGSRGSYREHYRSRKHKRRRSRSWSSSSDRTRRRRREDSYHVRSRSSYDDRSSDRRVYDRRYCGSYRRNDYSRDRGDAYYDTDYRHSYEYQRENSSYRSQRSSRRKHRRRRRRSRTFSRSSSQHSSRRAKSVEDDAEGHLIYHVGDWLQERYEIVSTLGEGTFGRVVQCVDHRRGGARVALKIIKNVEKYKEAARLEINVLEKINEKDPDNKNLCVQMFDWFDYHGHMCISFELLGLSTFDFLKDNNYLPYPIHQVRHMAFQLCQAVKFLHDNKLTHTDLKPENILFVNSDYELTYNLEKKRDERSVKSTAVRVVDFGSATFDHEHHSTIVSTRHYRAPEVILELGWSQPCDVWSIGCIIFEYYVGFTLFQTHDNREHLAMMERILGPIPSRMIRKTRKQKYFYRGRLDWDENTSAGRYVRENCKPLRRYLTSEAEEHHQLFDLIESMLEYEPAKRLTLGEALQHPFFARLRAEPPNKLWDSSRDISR
Chain of Serine/threonine-protein kinase pim-1 (Homo sapiens) (P11309 whole entry, looked up): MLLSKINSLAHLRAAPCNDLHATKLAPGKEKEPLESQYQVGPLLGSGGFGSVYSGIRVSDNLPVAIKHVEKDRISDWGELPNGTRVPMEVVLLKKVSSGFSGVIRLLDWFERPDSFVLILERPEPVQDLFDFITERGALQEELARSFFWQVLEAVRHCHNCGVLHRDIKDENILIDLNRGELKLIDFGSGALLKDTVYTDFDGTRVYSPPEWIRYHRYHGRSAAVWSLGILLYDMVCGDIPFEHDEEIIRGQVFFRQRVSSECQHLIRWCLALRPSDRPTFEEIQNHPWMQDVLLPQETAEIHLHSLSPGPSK

Regarding `COc1cc(N2CCC(O)CC2)ccc1Nc1cc(Nc2ccccc2S(=O)(=O)C(C)C)c2cc[nH]c2n1`, the result in the data set with A549 [1], in the data set on HCT-116 [4], in the data set with U2OS [8], in the data set with HCT-116 [9], in the data set on U2OS [10] and with HCT-116 [12] was Active. Besides, the outcome with UTRM10 [13] and in the data set with A549 [18] was Active. In addition, the outcome with UTRM10 [2] and in the data set on HCT-116 [5] was inactive. For the same compound, the Activity entry in the data set with MCF-10A is “Toxic”; with U2OS [3], 1%; in [6] it was 0.1%; in [11], 11%; on Insulin receptor, 0.15%; in the data set on U2OS [14] it was 8%. For the same compound, the Activity entry is “Dose-Dependent Effect” in the data set on U2OS [15], 19% in data set [16] and 12% in data set [17]. In addition, the dissociation constant Kd in data set [7] is 2600 nM; in data set [19], 1200 nM.

Turning to `O=C1c2ccccc2-c2n[nH]c3cccc1c23`, the Activity in [20] was 28%; in data set [21] it was 2.4%; in data set [22] it was 3.4%; in data set [23], 32%; in data set [24], 12%; in data set [25], 0.25%. Besides, the Activity turned out to be 24% in [26] and 32% in data set [27].
